Screening results as filed in PubChem BioAssay.
The sample as a whole holds a higher share of hits than the screen did.
XBP1 UPR activ: adaptive UPR (XBP1) activation; actives 0.33% (n = 330,000); CHO-XBP1 luciferase reporter, IRE1-XBP1 UPR activation, luminescence; percent of tunicamycin response, DMSO as zero; activation, % at 20 µM; AID 463104;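 active means versus positive control, 20 µM dose yields 30% or more activation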;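 further: 100% = tunicamycin at 10 µg/mL and 0% = DMSO only wells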
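Material – CHO cell line with stable XBP1 luciferase reporter · Buffer or medium – F12 plus 10% FBS · Compound – single point, 20 µM final compound, 1% DMSO · Schedule – 16-18 h cell attachment at 37 °C, then 6 h compound exposure · Signal – Steady-Glo luminescence read · Benchmarks – high control tunicamycin 10 µg/mL final, low control DMSO vehicle only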
pCIP destab: compounds decreasing mouse p/CIP protein stability. F442A p/CIP-EGFP cells, EGFP fluorescence, 16 h. AID 1984. Q05BA5. actives 0.01% (n = 290,000). decrease of EGFP signal, % at 10 µM;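 active means EGFP signal decrease of at least 30% at 10 µM or well 3 SD below plate mean, unless failing retest; inactive means the rest, including hits failing retest or dose response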
Dynein cargo inh: dynein cargo transport inhibition; actives 0.47% (n = 220,000); 3617.4 mouse cells, GR-EGFP nuclear translocation imaging; test concentration mostly 20 µM; stimulated with dexamethasone, 1 µM; stronger effect = lower value; z-score, hits read low;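 active means plate z-score of nuclear minus cytoplasmic receptor signal below a set negative limit, without overly bright fluorescence or cell loss, cut at about -3.5 in these data, passing the limit was not always enough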;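 further: z-score of nuclear minus cytoplasmic ring GR-EGFP intensity difference per well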
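Buffer or medium: Induction medium lacking tetracycline, stripped serum | Also added: Dexamethasone agonist, 1.0 µM final, for 30 min | Timing: 48 h induction, 1 h compound, 30 min dex at 37 °C | Detection: Formaldehyde fixation, Hoechst nuclear stain, 10x automated fluorescence imaging | Measure: Nuclear versus cytoplasmic GR-EGFP signal, averaged per well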
UPR CHOP act: activators of apoptotic arm of unfolded protein response (CHOP); CHO-CHOP luciferase reporter, UPR activation, luminescence; percent of tunicamycin response over DMSO baseline; activation, % at 10 µM; actives 0.34% (n = 330,000); AID 449763;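 active means at 10 µM dose, activation of 40% or more, normalized to positive control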;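 further: 100% = tunicamycin at 10 µg/mL and 0% = DMSO alone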
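Test system: CHO CHOP reporter cells. Input: 500 CHO-CHOP cells per well. Medium: F12 with 10% FBS. Technique: luciferase luminescence. Measure: percent activation relative to tunicamycin control. Dosing: 10 µM compound, 0.5% DMSO. Timing: 16-18 h cell attachment, then 6 h compound exposure, 37 °C.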
CHOP inh: CHOP inhibition in unfolded protein response; CHO-K1 CHOP-promoter luciferase, tunicamycin-induced, 15-18 h; inhibition, % at 10 µM; actives 3.8% (n = 220,000);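 active means compounds that reduced the stress-induced luciferase reporter signal by more than about 70% of percent inhibition, limit read from the data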;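 further: 0% = tunicamycin plus vehicle and 100% = wells without tunicamycin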
B2AR ag: human beta-2 adrenergic receptor agonism by FAP. P07550. Am2.2-beta2AR cells, FAP receptor internalization, flow cytometry. response, % (test concentration not listed). actives 0.43% (n = 340,000). AID 504454;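 active means response above a set limit, near 3 SD of response in nonfluorescent compounds, cut at about 42% in these data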
Target sequence (P07550 whole entry, looked up): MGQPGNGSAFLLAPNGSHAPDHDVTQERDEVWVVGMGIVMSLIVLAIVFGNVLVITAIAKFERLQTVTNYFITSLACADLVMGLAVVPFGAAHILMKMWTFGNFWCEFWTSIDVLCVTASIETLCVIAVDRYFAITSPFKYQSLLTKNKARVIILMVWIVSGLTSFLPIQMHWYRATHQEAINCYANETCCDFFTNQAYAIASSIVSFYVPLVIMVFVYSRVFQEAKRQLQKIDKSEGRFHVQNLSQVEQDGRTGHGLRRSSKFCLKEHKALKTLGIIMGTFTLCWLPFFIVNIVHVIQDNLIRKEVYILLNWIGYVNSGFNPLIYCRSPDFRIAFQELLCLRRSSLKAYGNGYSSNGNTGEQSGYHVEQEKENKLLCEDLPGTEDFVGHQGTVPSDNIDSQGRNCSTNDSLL
CHOP UPR conf: confirmation of apoptotic unfolded protein response (CHOP) activators; activation, % at 10 µM; shares compounds with UPR CHOP act; AID 463112; CHO-CHOP cells, CHOP-luciferase reporter luminescence; percent of tunicamycin response, DMSO as zero; actives 64% (n = 1,000); in the data active means activation above about 33%;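 further: 0% = DMSO wells and 100% = tunicamycin 10 µg/mL wells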
Active calls of the source: *; · = not tested or not shown.

SMILES	XBP1 UPR activ	pCIP destab	Dynein cargo inh	UPR CHOP act	CHOP inh	B2AR ag	CHOP UPR conf
CN(C)C1C(=O)c2ccccc2C1=O	-1	-3	0.17	2	-4	-3	·
Cc1cccc(-n2nc([N+](=O)[O-])c(=NC3CCN(Cc4ccccc4)CC3)n2O)c1	-1	11	1.2	-2	26	6	·
COc1ccc(C(=O)N/N=C(\C)c2ccccn2)cc1OC	5	-5	·	355*	·	5	284*
COc1ccc(C(C(=O)NC2CCCCC2)N(C(=O)CCl)c2ccc(C)cc2)cc1 (stereo unspecified)	2	-9	-1.3	62*	40	44*	29
C/C(=N/NC(=O)c1ccc(C(C)(C)C)cc1)c1ccccn1	0	·	·	556*	·	17	372*
COc1ccc(C(=O)Nc2nc3ccc(OC)cc3s2)cc1	2	2	·	7	·	0	·
O=C(Oc1c(CN2CCOCC2)cc(Cl)c2cccnc12)c1ccc(F)cc1	20	-4	-0.29	40*	41	-12	40*
CCc1cc(C(=O)c2ccc(C)cc2)c(NC(=O)CCl)s1	6	3	-3.1	108*	40	15	114*
CCOc1ccc(Nc2cc(C)nc(-n3nc(C)cc3C)n2)cc1	87*	-19	0.08	105*	·	21	15
CCOc1ccc(NS(=O)(=O)c2ccc(C(=O)N(C)CCc3ccc(OC)c(OC)c3)cc2)cc1	-4	0	·	0	·	20	·
C#CCOCCOCCOCCNc1nc(N2CCN(C(=O)C(Cc3cc4ccccc4[nH]3)n3cc(C(N)Cc4ccc(O)cc4)nn3)CC2)nc(N2CCN(C(=O)C(Cc3cc4ccccc4[nH]3)n3cc(C(N)Cc4ccc(O)cc4)nn3)CC2)n1 (stereo unspecified)	·	-18	0.67	·	0	·	·
COc1cccc(OCCn2c(C)c(/C=N/n3cnnc3)c3ccccc32)c1	12	-7	0.77	-1	32	10	·
O=C(Nc1ccc(O)c(C(=O)O)c1)c1ccc2c(c1)C(=O)N(CC1CCCO1)C2=O (stereo unspecified)	-4	6	-0.34	-1	-2	-5	·
C/C(=N\NC(=O)CCc1ccc(S(=O)(=O)N2CCOCC2)cc1)c1ccc(OC(F)F)cc1	-1	7	0.058	-1	5	-2	·
COC(=O)c1[nH]c2cc(C)ccc2c1NC(=O)CN1CCOCC1	0	0	-0.25	1	12	-9	·
S=C(Nc1ccccn1)c1ccccn1	16	-1	-0.41	165*	-38	-9	126*
COc1cccc(Nc2nc(C)cc(C)c2C(N)=O)c1	-3	1	·	1	·	-1	·
CCCOc1ccc(N2C(=O)CC(N(O)c3ccccc3)C2=O)cc1 (stereo unspecified)	5	0	0.1	192*	11	5	170*
C=CCn1c(CSc2ccccc2[N+](=O)[O-])n[nH]c1=S	1	-4	·	0	·	12	·
c1ccc(-c2nc(N3CCCCCC3)c3ccccc3n2)nc1	0	9	0.099	82*	·	1	31
Cc1ccc(NC(=O)CCC(=O)c2cccs2)c(O)c1	1	-11	0.99	2	11	-10	·
NC(=O)Cn1c(=O)n(CCC(=O)NCCSCc2ccccc2)c(=O)c2ccccc21	-1	-1	-0.5	1	14	-9	·
Cc1ccc(C(=O)Oc2ccc(Cl)c3cccnc23)cc1[N+](=O)[O-]	22	-11	-1	81*	-5	-5	65*
CCOC(=O)c1c(NC(=O)c2ccccc2Cl)sc2c1CCc1ccccc1-2	0	5	-0.22	1	-33	5	·
Cc1nnc(NC(=O)c2nc(S(=O)(=O)Cc3ccccc3)ncc2Cl)s1	-11	-20	·	41*	·	6	11
SMILES	XBP1 UPR activ	pCIP destab	Dynein cargo inh	UPR CHOP act	CHOP inh	B2AR ag	CHOP UPR conf
O=C(Nc1scc(-c2ccc(Br)cc2)c1C(=O)O)c1ccccc1F	5	·	·	56*	·	-1	5
C=CCOC(=O)C1=C(C)NC(SC)=C(C#N)C1c1cccs1 (stereo unspecified)	-1	7	-0.44	1	-4	-12	·
CC(C)N1CC2=C(OC(N)=C(C#N)C2c2cccnc2)/C(=C/c2cccnc2)C1 (stereo unspecified)	-1	8	0.97	2	-19	5	·
C/C(=N\NC(=O)c1ccncc1)c1cc2ccccc2o1	2	1	-1	115*	9	1	1
Cc1cc(CN(C)Cc2c(C(=O)N3CCCCCCC3)nc3ccc(Cl)cn23)n[nH]1	-3	0	0.19	0	1	2	·
O=C1CC(c2ccccc2)CC(O)=C1C=Nc1ccc(Cl)cc1 (stereo unspecified)	26	4	-0.25	43*	83*	1	29
COc1cc(OC)cc(-c2oc(=O)c3cc(OC)c(OC)cc3c2/C=C/c2ccc(F)cc2)c1	0	·	·	3	·	-2	·
COc1ccc(CC(=O)OCC(=O)NCc2ccc(C)cc2)cc1OC	-3	·	·	1	·	-1	·
C/C(=N\NC(=O)c1ccc(Cl)c(Cl)c1)c1ccccn1	4	3	·	367*	·	0	322*
O=[N+]([O-])c1ccccc1CN1CCN(Cc2c[nH]c3ccccc23)CC1	17	11	-0.5	49*	-77	·	21
Cc1ccc(O)c(NC(=O)c2ccco2)c1	1	5	0.39	4	26	9	·
O=C(O)CN1CCc2ccccc2C1	-3	-11	1.3	-1	-6	-11	·
Cc1cccc(C)c1NC(=O)c1nc(S(=O)(=O)Cc2ccccc2)ncc1Cl	-11	-20	·	239*	·	28	271*
Cc1ccc2c(C(=O)CCl)c(C)[nH]c2c1	-6	-6	-0.94	479*	-220	5	274*
Cc1cc(C(=O)c2ccc(Cl)cc2)c(NC(=O)CCl)s1	7	4	-3.4	50*	63	7	46*
Cn1nnnc1Sc1ncnc2scc(-c3ccc([N+](=O)[O-])cc3)c12	-4	·	·	93*	·	22	105*
COCCN=c1scc(-c2cccs2)n1/N=C/c1ccc(O)c(O)c1O	8	-16	-3	347*	-150	29	104*
CC(C)CNC(=O)c1coc(=O)c(Br)c1	-6	-12	-1.5	175*	·	-6	70*
